Source: BindingDB's records for doi:10.1021/ml500113s (Rti International, 2014)

Biological target: Sodium-dependent serotonin transporter (Rattus norvegicus, UniProt P31652)
Experiment: Inhibition of SERT-mediated serotonin uptake in rat synaptosomes
Summary of the method: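 Synaptosomes prepared from rat brain homogenate. Each compound was run in both the release assay and the uptake-inhibition assay to classify it as a releasing substrate or an uptake inhibitor. Dose-response curves were then completed only for the assigned activity. Values are means ± SD from N = 3 experiments, each performed in triplicate.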

Chain of Sodium-dependent serotonin transporter (P31652 whole entry): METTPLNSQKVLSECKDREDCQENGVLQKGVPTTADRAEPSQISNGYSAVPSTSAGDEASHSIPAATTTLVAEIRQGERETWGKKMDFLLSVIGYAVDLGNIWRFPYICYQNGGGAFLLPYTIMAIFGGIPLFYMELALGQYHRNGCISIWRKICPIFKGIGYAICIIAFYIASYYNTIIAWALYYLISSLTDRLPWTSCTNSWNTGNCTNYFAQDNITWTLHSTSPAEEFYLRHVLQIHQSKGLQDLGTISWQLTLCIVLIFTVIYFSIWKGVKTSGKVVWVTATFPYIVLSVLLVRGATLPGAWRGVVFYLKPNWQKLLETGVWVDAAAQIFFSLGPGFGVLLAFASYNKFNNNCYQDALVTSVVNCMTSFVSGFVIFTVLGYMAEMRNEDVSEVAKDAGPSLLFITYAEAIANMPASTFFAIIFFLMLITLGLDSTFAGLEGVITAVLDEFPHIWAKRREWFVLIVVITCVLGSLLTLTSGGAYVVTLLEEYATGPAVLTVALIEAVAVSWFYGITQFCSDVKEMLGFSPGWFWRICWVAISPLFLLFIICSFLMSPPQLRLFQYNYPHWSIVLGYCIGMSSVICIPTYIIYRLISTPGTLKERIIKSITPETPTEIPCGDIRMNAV

For `CC(NC1CC1)C(=O)c1cccc(Cl)c1` (stereo unspecified) [2-(N-Cyclopropylamino)-3-chloropropiophenone], which IC50 is on record?
Its IC50 is 3.18 µM.
